{"source": "ChEMBL document CHEMBL5247577", "about": "“Improved Selective Class I HDAC and Novel Selective HDAC3 Inhibitors: Beyond Hydroxamic Acids and Benzamides” (ACS Med Chem Lett, 2019)", "key": {"[1]": {"experiment": "Oral bioavailability in NMRI mouse at 20 mg/kg by LC/MS/MS analysis", "format": "ADME, organism-based", "conditions": "in vivo", "procedure,_shortened": "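Compound dosed as the tartrate salt. Oral doses were 20 mg/kg in mouse, 10 mg/kg in rat and 5 mg/kg in minipig.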"}, "Cytochrome P450 1A2": {"molecular_target": "T1, Cytochrome P450 1A2 (Homo sapiens, UniProt P05177)", "T1 sequence (P05177 whole entry)": "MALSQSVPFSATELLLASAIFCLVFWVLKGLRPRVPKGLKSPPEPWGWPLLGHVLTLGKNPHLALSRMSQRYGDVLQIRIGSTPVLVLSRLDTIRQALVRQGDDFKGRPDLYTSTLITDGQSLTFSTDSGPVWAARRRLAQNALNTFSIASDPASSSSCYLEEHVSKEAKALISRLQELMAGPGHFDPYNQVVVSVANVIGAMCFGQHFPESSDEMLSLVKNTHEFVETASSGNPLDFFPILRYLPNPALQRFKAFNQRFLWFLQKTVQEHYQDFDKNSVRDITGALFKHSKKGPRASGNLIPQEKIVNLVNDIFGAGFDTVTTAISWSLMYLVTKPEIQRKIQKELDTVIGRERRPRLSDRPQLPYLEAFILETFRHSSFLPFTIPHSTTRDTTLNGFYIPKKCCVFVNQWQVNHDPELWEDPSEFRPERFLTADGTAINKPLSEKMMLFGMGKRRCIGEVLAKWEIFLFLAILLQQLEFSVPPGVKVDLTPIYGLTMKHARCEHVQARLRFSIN", "experiment": "Inhibition of CYP1A2 (unknown origin)", "format": "ADME"}, "Histone deacetylase 3": {"molecular_target": "Histone deacetylase 3 (Homo sapiens, UniProt O15379)", "sequence (O15379 whole entry)": "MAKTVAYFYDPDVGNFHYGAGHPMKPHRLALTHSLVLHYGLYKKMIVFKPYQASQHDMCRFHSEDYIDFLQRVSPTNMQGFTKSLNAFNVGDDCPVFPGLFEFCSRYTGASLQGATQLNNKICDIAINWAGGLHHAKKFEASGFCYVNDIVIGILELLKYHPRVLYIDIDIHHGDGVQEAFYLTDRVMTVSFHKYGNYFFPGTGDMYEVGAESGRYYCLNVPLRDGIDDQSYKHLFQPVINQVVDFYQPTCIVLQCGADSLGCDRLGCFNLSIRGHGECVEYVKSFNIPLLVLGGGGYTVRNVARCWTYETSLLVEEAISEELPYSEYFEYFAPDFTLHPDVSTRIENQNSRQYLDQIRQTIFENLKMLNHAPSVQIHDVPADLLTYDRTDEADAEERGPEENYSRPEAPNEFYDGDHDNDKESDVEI", "experiment": "Inhibition of human HDAC3 expressed in baculovirus infected insect cells using FLUOR DE LYS-SIRT1 as fluorogenic substrate preincubated for 10 mins followed by substrate addition and measured after 1 hr by spectrophotometer based analysis"}, "[2]": {"molecular_target": "T2, Histone deacetylase 7 (Homo sapiens) (UniProt Q8WUI4)", "T2 sequence (whole entry)": "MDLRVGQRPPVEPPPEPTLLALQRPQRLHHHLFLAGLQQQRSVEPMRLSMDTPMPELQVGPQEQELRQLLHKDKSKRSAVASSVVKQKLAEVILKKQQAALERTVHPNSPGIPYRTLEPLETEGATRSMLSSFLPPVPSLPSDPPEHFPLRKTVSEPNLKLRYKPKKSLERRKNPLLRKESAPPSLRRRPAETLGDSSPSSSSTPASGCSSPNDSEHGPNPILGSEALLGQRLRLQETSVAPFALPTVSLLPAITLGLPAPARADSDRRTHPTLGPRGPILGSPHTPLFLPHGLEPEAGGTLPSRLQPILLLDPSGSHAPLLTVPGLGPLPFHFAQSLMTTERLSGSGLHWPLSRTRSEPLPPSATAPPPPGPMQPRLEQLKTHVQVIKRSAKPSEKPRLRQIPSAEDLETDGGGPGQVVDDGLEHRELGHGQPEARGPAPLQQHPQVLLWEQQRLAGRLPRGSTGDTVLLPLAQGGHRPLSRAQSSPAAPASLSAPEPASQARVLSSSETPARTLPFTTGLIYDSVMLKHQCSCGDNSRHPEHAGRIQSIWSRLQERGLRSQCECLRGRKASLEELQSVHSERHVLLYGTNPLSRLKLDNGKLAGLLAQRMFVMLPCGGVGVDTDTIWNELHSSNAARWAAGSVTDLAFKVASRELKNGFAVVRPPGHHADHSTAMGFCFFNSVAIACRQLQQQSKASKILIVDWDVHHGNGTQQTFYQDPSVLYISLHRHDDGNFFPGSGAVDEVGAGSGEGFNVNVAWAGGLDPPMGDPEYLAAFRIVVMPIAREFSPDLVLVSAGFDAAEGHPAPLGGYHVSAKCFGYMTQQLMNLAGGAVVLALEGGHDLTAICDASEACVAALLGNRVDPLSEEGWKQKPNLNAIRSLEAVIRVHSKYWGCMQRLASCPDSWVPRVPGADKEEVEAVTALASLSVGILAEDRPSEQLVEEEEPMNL", "experiment": "Inhibition of human HDAC7 at 5 uM"}}, "note": "Calls of active or inactive are those of the source. No cut-off for these calls is given here.", "data": [{"compound": "CCC(=O)CCCCC[C@H](NC(=O)C1CN(C)C1)c1ncc(-c2cc3ccccc3nc2OC)o1", "values": [{"measurement": "F", "setting": "[1]", "result": 62, "unit": "%"}, {"measurement": "IC50", "setting": "Cytochrome P450 1A2", "result": "> 20000", "unit": "nM"}, {"measurement": "IC50", "setting": "Histone deacetylase 3", "result": 1.1, "unit": "nM"}, {"measurement": "inhibition", "setting": "[2]", "result": "inactive"}]}]}
